Source: PubChem BioAssay
Sampled rows, rich in hits. Any-hit rate of the full collection: about 3%.
DDE Tn7 FP inh – inhibitors of Tn7 peptide binding to human fibrin DD(E); 0.13% of 370,000 active; inhibition, % at 8.3 µM; FP displacement of FITC-Tn7 peptide from fibrin DD(E); 0% = median of compound wells per plate; P02675; AID 720508;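 active means inhibition above the mean of compounds falling within the control limits plus 3 SD of them, cut at about 14% in these data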
Target sequence (P02675 whole entry, looked up): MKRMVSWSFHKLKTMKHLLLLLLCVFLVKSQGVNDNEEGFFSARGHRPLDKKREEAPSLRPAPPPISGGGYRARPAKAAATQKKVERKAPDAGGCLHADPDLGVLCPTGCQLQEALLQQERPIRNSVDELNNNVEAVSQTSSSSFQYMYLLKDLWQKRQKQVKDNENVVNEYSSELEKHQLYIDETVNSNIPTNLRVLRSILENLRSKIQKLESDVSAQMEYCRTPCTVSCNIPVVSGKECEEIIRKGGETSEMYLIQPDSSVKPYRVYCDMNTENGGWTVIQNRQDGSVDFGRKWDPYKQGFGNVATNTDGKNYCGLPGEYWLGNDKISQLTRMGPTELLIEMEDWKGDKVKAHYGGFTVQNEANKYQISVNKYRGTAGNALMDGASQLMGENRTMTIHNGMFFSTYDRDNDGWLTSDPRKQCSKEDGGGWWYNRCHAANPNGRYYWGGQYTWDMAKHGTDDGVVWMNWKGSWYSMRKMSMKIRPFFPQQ
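System: human fibrin DD(E); quantity: Fibrin-DD(E) at 2 µM final; also added: fluorescent Tn7 probe at 0.1 µM; compound dosing: single nominal test concentration of 8.3 µM per compound; schedule: 10 min preincubation, 3 h with tracer, room temperature; detection: fluorescence polarization of the labelled Tn7 tracer; repeats: one replicate per compound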
PLC-gamma1 inh – PLC-gamma1 (human) inhibition, primary screen. 0.84% of 370,000 active. P19174. inhibition, % at 12.2 µM. purified PLC-gamma1, fluorogenic substrate, fluorescence
KLK7 zymogen act – activates the human kallikrein-7 zymogen. purified proKLK7, EDANS-DABCYL substrate fluorescence; 100% is mature enzyme control, 0% vehicle. AID 652039. P49862. 0.9% of 370,000 active. activation, % at 7 µM;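 active means activation above the mean of all tested compounds plus 3 SD, computed per campaign excluding outliers beyond control limits, cut at about 13% in these data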
Tn6 DDE FP – disrupts Tn6 cyclic peptide binding to fibrin D-Dimer-E complex. P02675. Fibrin DD(E) TRITC-Tn6 fluorescence polarization displacement. inhibition, % at 8.3 µM. 0.21% of 370,000 active. AID 720509;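 active means inhibition above a per-campaign cutoff: mean of compounds within control limits plus 3 SD, cut at about 15% in these data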
PLCb3 inh – inhibitors of human phospholipase C beta3; Q01970; Purified PLC-beta3, fluorogenic substrate, fluorescence; inhibition, % at 12.2 µM; 0.18% of 370,000 active; AID 720704; in the data active means inhibition above about 11%
NRP1-CendR mod – alters CendR peptide binding to human NRP-1; AID 602438; 0.85% of 360,000 active; FAM-RPARPAR peptide binding to NRP-1, fluorescence polarization; inhibition, % at 25 µM; O14786;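 active means inhibition or corrected inhibition above about 18%, plus a signal ratio from 0.5 to 1.5, limit read from the data, passing the limit was not always enough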
PLCg1 ctr – inhibits human PLC-gamma1 in PLC-beta3 counter-screen; purified PLC-gamma1, fluorogenic substrate, fluorescence; 3.1% of 3,300 active; shares compounds with PLC-gamma1 inh; inhibition, % at 12.3 µM
PLCb3 confirm – confirmation of human PLC-beta3 inhibitors | shares compounds with PLC-gamma1 inh | purified PLC-beta3, fluorogenic substrate fluorescence | inhibition, % at 12.3 µM | 1% of 3,300 active | AID 743261; in the data active means inhibition above about 11%
A number is an active result; . = inactive; / = no result shown. Unless noted, no stated cut-off is given here; in the data, active means inhibition above about 9.5%; inactive means the rest.

SMILES	DDE Tn7 FP inh	PLC-gamma1 inh	KLK7 zymogen act	Tn6 DDE FP	PLCb3 inh	NRP1-CendR mod	PLCg1 ctr	PLCb3 confirm
COC1CCCCC1Nc1cc(C)ccc1C (configuration not stated)	.	9.5	.	.	.	.	.	.
CCNC(=O)C1(C)CCN1CCS(=O)(=O)c1ccc(C)cc1 (configuration not stated)	.	.	.	.	12.6	.	.	.
COC(=O)C[C@H]1CC[C@@H]2[C@@H](COc3ccc(NS(=O)(=O)c4ccccc4Cl)cc3C(=O)N2C)O1	.	.	.	.	.	/	/	/
COc1ccc(-n2c(SCC(=O)Nc3ccccc3-c3ccccc3)nnc2-c2ccco2)cc1	.	.	.	.	.	/	/	/
NC(N)=N/N=C/c1ccc(OCc2ccccc2)c(OCc2ccccc2)c1	.	12	.	.	.	.	.	.
COc1ccc(C(=O)Nc2cccc([N+](=O)[O-])c2)cc1Br	.	.	.	.	11.1	.	.	.
CC[C@@H]1/C(=C/c2ccccc2)N2C(=O)C[C@@H](c3ccccc3)N=C2N1Cc1ccc(OC)cc1OC	.	.	/	.	.	/	/	/
CN(C)[C@@H]1CCN(c2cccc3c2S(=O)(=O)N2CC[C@H](C2)O3)C1	.	.	.	.	.	/	/	/
CC1C(c2ccccc2)OCCN1C(=S)NC(=O)c1ccccc1 (configuration not stated)	.	.	.	.	14.7	.	.	.
CCCC/C=C1/[C@H](CC)N(C)C2=N[C@@H](c3ccccc3)CC(=O)N21	.	.	/	.	.	/	/	/
Cc1ccc(S(=O)(=O)CCC(=O)Nc2nc(-c3ccncc3)cs2)cc1	.	13	.	.	.	.	.	.
COC(=O)C1CN(Cc2cn(Cc3ccc(Cl)cc3)nn2)CCS(=O)(=O)N1Cc1ccccc1 (configuration not stated)	.	.	.	.	.	/	/	/
C(=N\N1CCN(c2ccccn2)CC1)/c1ccccn1	.	9.7	.	.	.	.	.	.
Cc1cccc(NCC(=O)N/N=C\c2cccc(Oc3ccccc3)c2)c1	.	.	.	.	.	.	/	/
O=C1CSc2ccccc2N1	.	11	.	.	.	.	.	.
CN1C(=O)CSC1=NC12CC3CC(CC(C3)C1)C2	.	11	.	.	.	.	.	.
COc1ccc(S(=O)(=O)N(C)CC(=O)Nc2cccc(C(C)=O)c2)cc1	.	.	.	.	.	.	/	/
COc1ccccc1N1CCN(C(=O)COc2cccc(C)c2C)CC1	.	.	.	.	.	.	/	/
O=C1OCC2=C1C(c1ccccc1)CC(=O)N2c1ccc(F)cc1 (configuration not stated)	.	11	.	.	.	.	.	.
Clc1cc(Cl)c2nc(N3CCCC3)sc2c1	.	12	.	.	.	.	.	.
Cn1c2ccccc2c(=O)c2ccc(NCc3ccc4c(c3)OCO4)cc21	.	.	.	.	.	.	/	/
CC(C)(C)C1CCC(=O)N(CCC#N)CC1 (configuration not stated)	.	10.8	.	.	.	.	.	.
COc1ccccc1N1CCN(C(c2ccc(Cl)cc2)c2nnnn2C(C)(C)C)CC1 (configuration not stated)	.	12.8	.	.	.	.	.	.
COc1ccc(CN(C)CC(=O)Nc2ccc(Cl)cc2C(F)(F)F)c(OC)c1	.	13	.	.	.	.	.	.
O=C(Nc1ccc(NC(=O)c2ccccc2Cl)c(Cl)c1)c1ccccn1	.	.	/	.	.	/	/	/
SMILES	DDE Tn7 FP inh	PLC-gamma1 inh	KLK7 zymogen act	Tn6 DDE FP	PLCb3 inh	NRP1-CendR mod	PLCg1 ctr	PLCb3 confirm
Cc1nc2ccc(S(=O)(=O)NCC(=O)NCc3ccc4c(c3)OCO4)cc2s1	.	.	.	.	12.4	.	.	.
CCCCNC(=O)C[C@@H]1C[C@@]2(C(=O)OC)CCCCC=C2N(Cc2cccc3ccccc23)C1=O	.	10.5	.	.	.	.	.	.
CCCC/C=C1/C(c2ccccc2)N(Cc2ccc(OC)cc2OC)C2=NC(c3ccccc3)CC(=O)N21 (configuration not stated)	.	.	/	.	.	/	/	/
C[C@H](NC(=O)c1ccccc1)C(=O)N1CCN(Cc2ccc3c(c2)OCO3)CC1	.	.	.	.	.	.	/	/
O=C(CSc1ccc2nnc(CCNC(=O)c3ccc(F)cc3)n2n1)NCc1ccco1	.	14	.	.	.	.	.	.
CS(=O)(=O)Nc1cccc(C2=NN(C(=O)CCC(=O)O)C(c3cccs3)C2)c1 (configuration not stated)	.	.	.	.	.	.	/	/
COC(=O)c1cnn(-c2ccccc2)c1N	.	.	.	.	.	.	/	/
CCOC(=O)C1CCN(C(=O)COc2ccc(Br)cc2)CC1	.	11	.	.	.	.	.	.
Cc1ccc2nc(NC(=O)CN3C(=O)NC4(CCCCC4)C3=O)sc2c1	.	12	.	.	.	.	.	.
Cc1nc2sccn2c(=O)c1S(=O)(=O)Nc1ccc(N2CCN(C(=O)C(C)C)CC2)cc1	.	12	.	.	.	.	.	.
CCOc1ccc(-c2csc3ncn(-c4ccc(OC)cc4)c(=O)c23)cc1	.	10	.	.	.	.	.	.
O=C(CC(=O)NN=C1CCCCCC1)NCc1cccnc1	.	10	.	.	.	.	.	.
CCOc1ccc(-n2c(SCC(=O)Nc3ccc(S(=O)(=O)Nc4cc(C)nc(C)n4)cc3)nnc2-c2ccc(C)cc2)cc1	.	.	.	.	.	/	/	/
COc1ccc(C2=NN(C(=O)CCCC(=O)O)C(c3cn(-c4ccccc4)nc3-c3ccccc3)C2)cc1 (configuration not stated)	.	14	.	.	.	.	.	.
COc1cccc(C2C=C(c3ccc(Br)s3)Nc3ncnn32)c1OC (configuration not stated)	/	/	/	/	/	.	/	/
CCOC(=O)c1c(CC(C)C)csc1NC(=O)CCl	.	.	.	.	10.9	.	.	.
COc1ccc(Cn2cc(CN3[C@H](CC(C)C)COc4cc(Br)ccc4S3(=O)=O)nn2)cc1	.	.	.	.	.	/	/	/
O=C(NCc1ccccc1Cl)C1CCCN1C(=O)NCc1ccccc1 (configuration not stated)	.	.	.	.	.	.	/	/
COc1ccc(-n2c(SCC(=O)N3CCCC3)nnc2-c2ccncc2)cc1	.	.	.	.	.	/	/	/
C[C@@H]1[C@H](O)[C@@H](C)/C=C/C=C/C=C/C=C/C=C/C=C/C=C/[C@H](OC2O[C@H](C)[C@@H](O)[C@H](N)[C@@H]2O)C[C@@H]2O[C@](O)(C[C@@H](O)C[C@@H](O)[C@H](O)CC[C@@H](O)C[C@@H](O)CC(=O)O[C@H]1C)C[C@H](O)[C@H]2C(=O)O (some centres not stated)	.	.	.	.	.	/	/	/
